Experimental data as given in the RNAGym collection of RNA variant scans (doi:10.1126/science.aae0568).
Variants at the floor of the assay were thinned out.

B1: tRNA (parent)
chain: GUUCCGUUGGCGUAAUGGUAACGCGUCUCCCUCCUAAGGAGAAGACUGCGGGUUCGAGUCCCGUACGGAACG

Variants of: B1
Experiment: yeast fitness relative to wild type (ratio to wild type); higher = fitter; tRNA-Arg(CCU), competitive growth, 37 C, YPD
How it was run: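 Genotype frequency changes were the basis for Darwinian fitness relative to wild type. The frequencies came from 100-nucleotide paired-end sequencing of gene amplicons from the start population and each end population of pooled yeast strains with tRNA-Arg(CCU) gene variants at the native locus. Competition ran in YPD at 37°C for 24 hours in six replicates, genotypes needed ≥ 100 starting reads, and estimates < 0.5 were set to 0.5.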

Variant	yeast fitness
G10A U35G A43G C46U	0.587
G10C C33A A36U U53A U54A	≤ 0.5
G10C A36G G41A	≤ 0.5
G10C A15G U35A G44A A69C	≤ 0.5
G10A U13A C24U A45C A65G C66G	≤ 0.5
G10A G56A A69U	0.601
G10C C11U U26A C49U A65U	≤ 0.5
G10C A36C G48A C62U	0.555
G10C A20U A42G C60G	≤ 0.5
G10A G50A U59A C61A	≤ 0.5
G10C G17A A42U	≤ 0.5
G10C G18A C27G G63C	≤ 0.5
G10C A45U G48C	0.53
G10C A45U C61G	≤ 0.5
G10C A14G	0.569
G10C A14U	0.546
G10C C22A C24G U26C U53A	≤ 0.5
G10C C29G A37G	≤ 0.5
G10C C22G C33U A36C A40U	≤ 0.5
G10C	0.661
G10C C11A A37C C49G G68C A69G	≤ 0.5
G10A C66A G67C	≤ 0.5
G10C C31A U32C G39A G52C	≤ 0.5
G10C A45U	0.778

Variant	yeast fitness
G10A U28A U59A	≤ 0.5
G10A G23C C29U A36C C49G A70C	0.553
G10C C33A G48A	≤ 0.5
G10A C33U G56C C66A	≤ 0.5
G10A G12A C34U A45U C49G	≤ 0.5
G10A U13A G67C	≤ 0.5
G10A U16C U35C A40U	≤ 0.5
G10C C29U C31U A65U	≤ 0.5
G10A C31A	0.637
G10A C31U	0.662
G10C C24U C46U U64C	≤ 0.5
G10C C24G C34G U54G A70U	0.703
G10A G17A U28C C31G G67C	≤ 0.5
G10C C46A C55U	0.603
G10C C22U G44C	≤ 0.5
G10C A36C	0.712
G10C C34A A57U	0.577
G10C C46U C66U	0.561
G10C A14G U26A C49U A65U	≤ 0.5
G10A C31U A42G	≤ 0.5
G10C A15C C24U U54C C60A C62A	0.585
G10C C29G A40U C49G	≤ 0.5
G10C G25C	0.615
G10C A20U C27U C29U A40U C66U	≤ 0.5

Variant	yeast fitness
G10C C27G C30G G48C A65C	≤ 0.5
G10A G12C C31U	0.62
G10C C34G G67A	≤ 0.5
G10C C34G G67U	0.584
G10A U16A G48A A65U	≤ 0.5
G10C C11U G25C C30G G67C	0.511
G10C C11A C49G C55A	≤ 0.5
G10A C31U G38C G63A G68C A69G	0.578
G10C A14U C66U	≤ 0.5
G10C A37G C49U G52A C55G C66A	≤ 0.5
G10C A14C C61U	≤ 0.5
G10A U32A C49U	0.577
G10C C34A A57U G67C	0.64
G10A U26C	0.736
G10A U26A	0.731
G10A U26G	0.681
G10C A21G G56U C66A	0.727
G10C C46A G68C	0.57
G10C C62U U64A	≤ 0.5
G10C A37G	0.656
G10A C31U A40C G48A	≤ 0.5
G10C A14C C62U	0.537
G10C A20G C24U G38C G56C	0.561
G10C C24U C34U A36U C46A A69C	≤ 0.5

Variant	yeast fitness
G10A C55A G68C	≤ 0.5
G10C C30A C66U	≤ 0.5
G10C C30A C66A	≤ 0.5
G10C C24U	0.716
G10A C33U C49U	0.663
G10C G12C G39A C61U A69C	0.528
G10A U13A A14C A40C C62G	≤ 0.5
G10C C24A G51A A65G A70C	0.55
G10A G39A A65C C66G	0.556
G10C C29U A40U A65U	≤ 0.5
G10A U16A U28C A42C C66U	≤ 0.5
G10A G58C A65U	≤ 0.5
G10A C30U G63A	0.538
G10A U32A	0.601
G10A U32C	0.786
G10C A36U A69U	≤ 0.5
G10C A70U	0.75
G10C A70G	0.644
G10A G23C A45G A65U	≤ 0.5
G10A C31U G38C	0.512
G10C C27A C34A A40G C60U A65U	≤ 0.5
G10C G18C C22U U26G C30U A40G	≤ 0.5
G10C A37C C60G	≤ 0.5
G10C C55G A70C	≤ 0.5

Variant	yeast fitness
G10C G25C G38C A40G A42G U64A G68A	0.515
G10A G58A	0.767
G10C G18A G25C A45G	≤ 0.5
G10C A14C A21U C31U	0.773
G10A G17C C30G C33G	0.578
G10C G23A	0.57
G10A U26A C66U	0.537
G10C A45U C49G	0.583
G10C G18C C24U	≤ 0.5
G10C C46A	0.626
G10C C46U	0.611
G10C A45G C61A A70G	≤ 0.5
G10C G18A C22U	0.633
G10C C27U A43G C46G A69C	≤ 0.5
G10A C31A C55U G63A	≤ 0.5
G10C C30G A65C G68C	≤ 0.5
G10C A21G C29A A43U C55A	0.651
G10A C30U G50A	0.529
G10C C27U	0.679
G10A G12A U16A G18A A45U	≤ 0.5
G10C A14C C27A C29G A57C A65U	≤ 0.5
G10C A21G	0.633
G10A U19A C46A	0.542
G10C A36G C49U	0.551

Variant	yeast fitness
G10A G41A C49U U53A C66G	0.537
G10A U19C G48A C49G	0.56
G10A G17C A69U	≤ 0.5
G10C C30G C49G	≤ 0.5
G10C C49U C66G	≤ 0.5
G10C C49A	≤ 0.5
G10C C49U	0.613
G10C C49G	0.619
G10C A40G	0.588
G10C C29G A65C	≤ 0.5
G10A G17A U19A C29U C66U	≤ 0.5
G10C C29A C33A G52A	0.57
G10A C34G	≤ 0.5
G10C C62A	0.515
G10A U26A A43G A70U	≤ 0.5
G10C A14U C62U	0.51
G10C A14U U19A C22U A36G	≤ 0.5
G10C C27U A40U A45U	≤ 0.5
G10C A37U G52A	≤ 0.5
G10C C29G A40G	≤ 0.5
G10A C31A A37C	≤ 0.5
G10C A36C C55G	≤ 0.5
G10A U53C	0.608
G10A C31U G44C A69U	≤ 0.5

Variant	yeast fitness
G10C C22U C61U	0.518
G10C C27G A42C C49A A69C	≤ 0.5
G10A C62U C66U	0.617
G10C C34A A40G G68C	≤ 0.5
G10C C29G U53A	≤ 0.5
G10C C60U C62U A70C	≤ 0.5
G10C A14U U19A C22U C62A	≤ 0.5
G10C C29G A42U	0.554
G10C C29U G56A C61U	≤ 0.5
G10A C30U C46A	0.695
G10C C22U U59G C60U	≤ 0.5
G10A U13G C27U C46G A69C	0.506
G10C A21C C66G	≤ 0.5
G10A G17A C61A C62U A65U A69C	≤ 0.5
G10C A42G	0.57
G10C C31A U35C A45U	≤ 0.5
G10C C22A C24G A36G G48A G50C	≤ 0.5
G10C C31G C33U C60U	≤ 0.5
G10C C27U G63C	≤ 0.5
G10C C31G C33U	0.698
G10A G38C G67U	≤ 0.5
G10C C27U U47G	0.632
G10C C29G	≤ 0.5
